Results from paper PMC4120251 (Journal of Alzheimer's disease : JAD, 2013).
Like-named read-outs stand apart in the source and are kept apart here.

Tests used:
[1] = Plasma total cholesterol in APP/PS1ΔE9 mice; format: in vivo, mouse; conditions: peptide group before treatment, mean ± SEM, n = 8
Method in brief: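 Plasma total cholesterol was determined colorimetrically with Infinity cholesterol reagent at baseline and after 6 weeks of treatment. Mice were 4-month-old male transgenics.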

[2] = format: in vivo, mouse; conditions: ApoE null mice
[3] = tested on: Iba-1 activated microglia; assay: Activated microglia by Iba-1 immunostaining; format: in vivo; conditions: APP/PS1ΔE9 mice, 50 μg/mouse RO 3 times a week for 6 weeks, n = 8
Method in brief: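 Right hemisphere fixed in buffered formaldehyde after saline perfusion under ketamine/xylazine. Free-floating 30 μm sections were stained with rabbit polyclonal anti-Iba-1 (1:250) and a Vectastain rabbit IgG kit. Four coronal sections per brain were imaged and converted to grayscale. Iba-1-positive area was measured over cortex and hippocampus and expressed as burden (% stained surface of total area). Mice were 4-month-old males.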

[4] = tested on: IL-6; assay: IL-6 ELISA in TBS soluble brain homogenate; format: in vivo; conditions: APP/PS1ΔE9 mice, 50 μg/mouse RO 3 times a week for 6 weeks, p < 0.05
Method in brief: (§1)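 Saline-perfused cortex and hippocampus were homogenized in 15 volumes of ice-cold TBS (pH 7.4) with protease inhibitors. Homogenate was spun at 20,000g for 20 min at 4°C, and the supernatant (TBS-soluble fraction) was assayed with a commercial sandwich ELISA following the kit protocol. Values were normalized to total protein (BCA). Mice were 4-month-old males; controls received an equal volume of saline.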

[5] = tested on: TNF-α; assay: TNF-α ELISA in TBS soluble brain homogenate; format: in vivo; conditions: APP/PS1ΔE9 mice, 50 μg/mouse RO 3 times a week for 6 weeks, p < 0.05
Method in brief: as §1

[6] = Tissue bioavailability: 14C-labeled peptide in brain; format: in vivo, mouse; conditions: 14C-labeled peptide via tail vein, brain at 6 h
[7] = tested on: U251 astrocytes; assay: Cell viability, MTT assay; format: cell-based, human; conditions: U251 cells, 0 to 10 μg/ml, 24 h, n = 4
Method in brief: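 U251-MG astroglioma cells were grown in DMEM/Ham's F-12 with 10 mM HEPES, 2 mM L-glutamine, penicillin/streptomycin and 10% FBS. Cells were exposed to test compound for 24 h, and viability was read by MTT reduction using a TOX-1 kit.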

[8] = tested on: U251 astrocytes; assay: Secretion of ApoE, human ApoE ELISA of media; format: cell-based; conditions: no ox-PAPC or oAβ42, ApoE in media by ELISA, n = 6
[9] = in vivo; cited from earlier work

Substance: Ac-LRKLRKRLLRDWLKAFYDKVAEKLKEAF-NH2 [Ac-hE18A-NH2]
- plasma cholesterol at baseline [1]: 165.3 ± 10.3 mg/dL
- change in plasma cholesterol levels compared to baseline ([2]; retro-orbital (RO), 5 min): 52 ± 3%
- change in plasma cholesterol levels compared to baseline ([2]; retro-orbital (RO), 5 h): 17.2 ± 2%
- change in plasma cholesterol levels compared to baseline ([2]; tail vein, 5 min): 52 ± 4%
- change in plasma cholesterol levels compared to baseline ([2]; tail vein, 5 h): 14 ± 1%
- reduction in the amount of activated microglia (Iba-1 staining) [3]: 13%
- number of Iba-1 immunopositive activated microglia versus saline ([3]; p < 0.05): significantly reduced
- IL-6 level in TBS soluble fraction of brain homogenate versus control [4]: decreased significantly
- TNF-α level in TBS soluble fraction of brain homogenate versus control [5]: decreased significantly
- peptide crossing BBB, fraction of the injected dose [6]: 0.13 % of the injected dose
- toxicity (cell viability) compared to control [7]: no toxicity
- enhancement of ApoE secretion by peptide by itself [8]: about 25%
- half-life in plasma, rapid phase [9]: 1.6 min
- half-life in plasma, slow phase [9]: 96.6 min
